Measured values published in ChEMBL document CHEMBL4428071 (J Med Chem, 2016).
In brackets after ≈: the same amount, converted by molar mass. Activity calls are given as the source filed them. No cut-off for these calls is given here.

Columns and labels:
BaF3 [1] = assay: Antitumor activity against TEL-fused cKIT T670I mutant expressing mouse BA/F3 cells allografted in nu/nu mouse assessed as tumor growth inhibition at 25 mg/kg, ip administered daily for 10 days; assay type: functional; conditions: 240 h, read-out: TGI
Summary of the method: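 Female nu/nu mice, 5 weeks old at purchase, given 1 million BaF3-TEL-cKIT-T670I cells in PBS/Matrigel 1:1 subcutaneously on the right flank. At tumour volume 200–400 mm3, randomised into groups of 7 and dosed IP daily for 10 days (25, 50, 100 mg/kg/d or vehicle: 0.5% methylcellulose/0.4% Tween80 in water). Tumour volume (W2×L/2) and body weight recorded daily.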

[2] = tested on: Mast/stem cell growth factor receptor Kit (Homo sapiens), P10721 [T670I]; assay: Inhibition of TEL-fused cKIT T670I mutant (unknown origin) expressed in mouse BA/F3 cells assessed as cell growth inhibition after 72 hrs by cell titer-glo assay; assay type: cell-based
Mast/stem cell growth factor receptor Kit (Homo sapiens), P10721 [T670I], sequence (P10721 whole entry T670I, the tested form may be a part): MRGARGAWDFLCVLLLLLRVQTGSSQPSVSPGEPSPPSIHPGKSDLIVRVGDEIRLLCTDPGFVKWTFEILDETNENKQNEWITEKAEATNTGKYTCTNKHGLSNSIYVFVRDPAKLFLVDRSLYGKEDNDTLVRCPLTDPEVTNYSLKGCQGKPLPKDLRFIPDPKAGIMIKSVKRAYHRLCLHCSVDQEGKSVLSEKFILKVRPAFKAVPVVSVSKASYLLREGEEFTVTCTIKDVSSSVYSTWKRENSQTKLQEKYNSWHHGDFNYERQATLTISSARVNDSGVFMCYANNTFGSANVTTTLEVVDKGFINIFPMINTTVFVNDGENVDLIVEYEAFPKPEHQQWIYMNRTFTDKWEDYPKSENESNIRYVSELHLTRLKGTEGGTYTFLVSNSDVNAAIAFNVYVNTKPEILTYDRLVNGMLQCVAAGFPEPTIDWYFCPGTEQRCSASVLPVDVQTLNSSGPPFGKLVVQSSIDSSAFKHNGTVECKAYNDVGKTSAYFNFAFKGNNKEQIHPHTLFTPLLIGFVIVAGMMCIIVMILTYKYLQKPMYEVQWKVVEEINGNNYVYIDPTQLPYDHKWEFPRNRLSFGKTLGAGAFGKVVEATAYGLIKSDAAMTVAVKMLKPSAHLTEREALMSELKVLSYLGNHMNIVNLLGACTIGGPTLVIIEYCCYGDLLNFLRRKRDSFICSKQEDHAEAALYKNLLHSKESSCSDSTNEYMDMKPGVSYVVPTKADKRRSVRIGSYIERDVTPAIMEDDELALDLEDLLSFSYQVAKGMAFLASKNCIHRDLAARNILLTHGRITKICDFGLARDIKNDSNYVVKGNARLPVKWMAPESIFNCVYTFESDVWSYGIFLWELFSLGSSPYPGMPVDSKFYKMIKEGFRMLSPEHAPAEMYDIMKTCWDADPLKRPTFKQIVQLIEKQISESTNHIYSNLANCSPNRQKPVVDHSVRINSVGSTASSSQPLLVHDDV
Summary of the method: (§1)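 Cells seeded at 3000 per well and exposed to serial compound dilutions for 72 h. Viability read by CellTiter-Glo luminescence and normalised to DMSO controls; mean of three independent measurements. BaF3 lines kept IL-3-free in RPMI 1640/10% FBS after retroviral transduction and puromycin selection. GIST lines grown in DMEM/10% FBS.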

[3] = molecular target: T1, Mast/stem cell growth factor receptor Kit (Homo sapiens, UniProt P10721); assay: Inhibition of partial length human cKIT expressed in bacterial expression system assessed as activity remaining at 1 uM by kinome scan assay
T1 sequence (P10721 whole entry): as the sequence (P10721 whole entry T670I, the tested form may be a part) above, with I670T counted along it

[4] = molecular target: T1, Mast/stem cell growth factor receptor Kit; assay: Inhibition of wild type cKIT autophosphorylation at Y719 in human GIST-T1 cells at 100 nM after 1 hr by Western blot analysis; assay type: cell-based
Summary of the method: (§2)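 GIST-T1 or GIST-5R cells in DMEM with 10% FBS were treated with serially diluted compound for 1 h. Cells were then lysed and analysed by western blotting.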

[5] = molecular target: Vascular endothelial growth factor receptor 3 (Homo sapiens) (UniProt P35916); assay: Inhibition of partial length human FLT4 expressed in bacterial expression system assessed as activity remaining at 1 uM by kinome scan assay
Vascular endothelial growth factor receptor 3 (Homo sapiens), sequence (P35916 whole entry): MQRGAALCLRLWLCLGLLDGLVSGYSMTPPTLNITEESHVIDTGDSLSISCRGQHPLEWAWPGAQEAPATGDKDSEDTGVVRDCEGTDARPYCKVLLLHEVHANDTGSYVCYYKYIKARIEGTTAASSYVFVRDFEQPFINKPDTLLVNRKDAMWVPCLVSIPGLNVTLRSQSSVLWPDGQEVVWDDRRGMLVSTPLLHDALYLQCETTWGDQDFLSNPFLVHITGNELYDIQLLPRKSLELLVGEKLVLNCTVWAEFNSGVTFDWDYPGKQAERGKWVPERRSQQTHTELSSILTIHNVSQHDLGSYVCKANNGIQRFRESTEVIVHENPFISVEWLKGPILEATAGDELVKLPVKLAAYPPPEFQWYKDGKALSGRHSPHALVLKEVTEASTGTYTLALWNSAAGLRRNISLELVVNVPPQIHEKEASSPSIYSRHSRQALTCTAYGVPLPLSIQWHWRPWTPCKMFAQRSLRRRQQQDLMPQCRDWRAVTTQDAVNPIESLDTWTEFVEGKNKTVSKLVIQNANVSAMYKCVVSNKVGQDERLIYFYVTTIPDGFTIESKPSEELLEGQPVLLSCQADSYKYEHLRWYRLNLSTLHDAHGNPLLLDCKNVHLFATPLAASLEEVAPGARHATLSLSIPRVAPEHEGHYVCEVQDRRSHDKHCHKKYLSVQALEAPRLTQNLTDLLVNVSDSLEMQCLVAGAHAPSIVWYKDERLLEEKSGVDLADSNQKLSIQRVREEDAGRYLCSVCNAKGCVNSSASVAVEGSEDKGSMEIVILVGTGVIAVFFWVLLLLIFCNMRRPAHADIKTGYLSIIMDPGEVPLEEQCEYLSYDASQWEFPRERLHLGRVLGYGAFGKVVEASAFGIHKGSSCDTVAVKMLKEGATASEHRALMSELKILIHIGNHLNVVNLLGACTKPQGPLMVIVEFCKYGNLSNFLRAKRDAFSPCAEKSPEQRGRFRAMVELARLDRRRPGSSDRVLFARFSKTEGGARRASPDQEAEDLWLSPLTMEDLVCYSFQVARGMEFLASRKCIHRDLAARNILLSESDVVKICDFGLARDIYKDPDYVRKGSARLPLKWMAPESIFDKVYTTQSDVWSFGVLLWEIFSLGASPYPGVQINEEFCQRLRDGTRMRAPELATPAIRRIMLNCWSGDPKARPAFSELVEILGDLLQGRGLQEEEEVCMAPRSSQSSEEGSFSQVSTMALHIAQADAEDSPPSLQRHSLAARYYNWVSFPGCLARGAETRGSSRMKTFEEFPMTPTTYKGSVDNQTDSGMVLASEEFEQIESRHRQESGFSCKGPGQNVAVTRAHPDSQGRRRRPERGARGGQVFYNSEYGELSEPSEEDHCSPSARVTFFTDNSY

[6] = molecular target: T1, Mast/stem cell growth factor receptor Kit; assay: Inhibition of wild type cKIT in human GIST-T1 cells assessed as downregulation of S6 phosphorylation at S235/236 after 1 hr by Western blot analysis; assay type: cell-based
Summary of the method: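 GIST-T1 cells in DMEM with 10% FBS were exposed to serially diluted compound for 1 h, then lysed. Lysates were analysed by western blot with phospho-specific antibodies against AKT (Ser473), ERK1/2 (Thr202/Tyr204) and S6 ribosomal protein (Ser235/236), each alongside its total protein.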

[7] = AUC (0 to infinity) in Sprague-Dawley rat at 1 mg/kg, iv measured up to 8 hrs post dosing; assay type: ADME, organism-based; parameters: dose 1 mg/kg, route intravenous, time infinity; conditions: in vivo
Summary of the method: (§3)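 Male Sprague-Dawley rats, 8 weeks old, fasted overnight; iv dosing from a 1 mg/mL solution in 5% DMSO/40% PEG400/55% saline. Jugular-vein blood (~0.2 mL, heparinised) taken at 1, 5, 15, 30 min and 1, 2, 4, 6, 8 h; plasma held at -80 °C until analysis; n=3.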

[8] = tested on: Mast/stem cell growth factor receptor Kit (Homo sapiens), P10721 [T670I]; assay: Inhibition of partial length human cKIT T670I mutant expressed in bacterial expression system assessed as activity remaining at 1 uM by kinome scan assay
BaF3 [9] = assay: Induction of apoptosis in mouse BA/F3 cells harboring TEL-fused cKIT T670I mutant allografted in nu/nu mouse at 25 to 100 mg/kg, ip administered daily for 10 days by TUNEL staining based microscopic analysis; assay type: functional, organism-based
Summary of the method: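 Tumour sections from the daily-IP, 10-day BaF3-TEL-cKIT-T670I xenograft study were deparaffinised and digested with proteinase K for 15 min at RT. Peroxidase blocked in 3% H2O2/methanol. TdT reaction 1 h at 37 °C, converter-POD 30 min at 37 °C, DAB ~8 min, haematoxylin counterstain.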

Homo sapiens [10] = species: Homo sapiens; assay: Inhibition of TEL-fused cKIT L567P mutant (unknown origin) expressed in mouse BA/F3 cells assessed as cell growth inhibition after 72 hrs by cell titer-glo assay; assay type: cell-based; summary of the method: as §1
[11] = molecular target: T2, Mast/stem cell growth factor receptor Kit (Homo sapiens, UniProt P10721, T670I); assay: Inhibition of cKIT T670I mutant autophosphorylation at Y703 in human GIST-5R cells at 0.1 to 3 uM after 1 hr by Western blot analysis; assay type: cell-based; summary of the method: as §2
T2 sequence (P10721 26-976 T670I limits assumed): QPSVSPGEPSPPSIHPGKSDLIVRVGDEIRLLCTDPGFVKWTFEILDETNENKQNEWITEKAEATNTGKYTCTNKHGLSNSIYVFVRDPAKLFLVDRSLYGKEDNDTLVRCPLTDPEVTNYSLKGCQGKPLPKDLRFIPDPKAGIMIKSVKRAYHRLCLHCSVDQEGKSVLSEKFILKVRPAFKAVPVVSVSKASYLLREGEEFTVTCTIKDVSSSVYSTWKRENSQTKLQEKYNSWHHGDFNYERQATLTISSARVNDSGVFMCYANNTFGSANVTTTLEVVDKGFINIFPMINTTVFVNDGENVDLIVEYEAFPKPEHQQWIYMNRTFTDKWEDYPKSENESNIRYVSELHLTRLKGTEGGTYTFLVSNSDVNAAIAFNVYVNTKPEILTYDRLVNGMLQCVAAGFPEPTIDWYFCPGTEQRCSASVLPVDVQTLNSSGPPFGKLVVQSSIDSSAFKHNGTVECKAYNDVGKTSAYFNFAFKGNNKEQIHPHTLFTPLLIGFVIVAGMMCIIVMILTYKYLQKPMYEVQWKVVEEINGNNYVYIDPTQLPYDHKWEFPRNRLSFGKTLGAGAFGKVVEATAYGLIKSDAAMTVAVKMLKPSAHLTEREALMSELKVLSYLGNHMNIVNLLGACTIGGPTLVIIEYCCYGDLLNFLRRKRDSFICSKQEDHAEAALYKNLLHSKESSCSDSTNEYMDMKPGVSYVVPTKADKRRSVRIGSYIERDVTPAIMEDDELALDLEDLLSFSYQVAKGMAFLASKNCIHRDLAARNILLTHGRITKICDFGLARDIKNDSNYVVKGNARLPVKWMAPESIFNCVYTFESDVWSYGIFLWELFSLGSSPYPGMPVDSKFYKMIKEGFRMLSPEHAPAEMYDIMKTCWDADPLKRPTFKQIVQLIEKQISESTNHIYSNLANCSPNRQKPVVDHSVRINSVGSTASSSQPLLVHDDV

[12] = molecular target: T1, Mast/stem cell growth factor receptor Kit; assay: Inhibition of His-tagged cKIT (unknown origin) expressed in Sf9 cells using Poly(4:1 Glu, Tyr) peptide as substrate after 1 hr by ADP-glo kinase assay
[13] = molecular target: Platelet-derived growth factor receptor beta (Homo sapiens) (UniProt P09619); assay: Inhibition of partial length human PDGFRbeta expressed in bacterial expression system assessed as activity remaining at 1 uM by kinome scan assay
Platelet-derived growth factor receptor beta (Homo sapiens), sequence (P09619 whole entry, the tested form may be a part): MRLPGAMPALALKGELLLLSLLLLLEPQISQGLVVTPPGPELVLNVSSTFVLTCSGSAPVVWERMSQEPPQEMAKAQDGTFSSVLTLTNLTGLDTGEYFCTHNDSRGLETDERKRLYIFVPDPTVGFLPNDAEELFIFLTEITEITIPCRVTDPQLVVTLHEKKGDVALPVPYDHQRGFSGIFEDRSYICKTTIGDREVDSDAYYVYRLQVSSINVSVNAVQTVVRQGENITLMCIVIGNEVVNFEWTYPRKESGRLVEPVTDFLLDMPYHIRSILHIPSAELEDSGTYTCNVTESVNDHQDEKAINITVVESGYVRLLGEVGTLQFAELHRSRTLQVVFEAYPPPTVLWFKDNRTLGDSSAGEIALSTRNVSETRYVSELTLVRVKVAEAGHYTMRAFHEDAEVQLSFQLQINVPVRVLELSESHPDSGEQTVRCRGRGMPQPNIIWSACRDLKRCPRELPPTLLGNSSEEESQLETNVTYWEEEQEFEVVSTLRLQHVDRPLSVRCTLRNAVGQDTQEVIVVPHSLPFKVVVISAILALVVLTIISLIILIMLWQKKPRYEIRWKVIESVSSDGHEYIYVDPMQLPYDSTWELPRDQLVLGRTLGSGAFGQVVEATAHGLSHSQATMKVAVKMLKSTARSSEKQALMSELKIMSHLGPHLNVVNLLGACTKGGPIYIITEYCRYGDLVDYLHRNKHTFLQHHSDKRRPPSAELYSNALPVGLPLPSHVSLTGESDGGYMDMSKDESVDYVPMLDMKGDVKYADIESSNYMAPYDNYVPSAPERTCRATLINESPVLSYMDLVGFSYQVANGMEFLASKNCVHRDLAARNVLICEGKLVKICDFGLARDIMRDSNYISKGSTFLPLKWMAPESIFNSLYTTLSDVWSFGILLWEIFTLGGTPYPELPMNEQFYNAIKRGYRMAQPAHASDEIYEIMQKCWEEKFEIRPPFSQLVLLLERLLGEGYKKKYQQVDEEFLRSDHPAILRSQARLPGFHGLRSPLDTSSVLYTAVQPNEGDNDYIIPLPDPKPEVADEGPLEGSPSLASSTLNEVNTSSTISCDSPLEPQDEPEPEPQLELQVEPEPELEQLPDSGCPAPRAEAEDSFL

[14] = molecular target: T1, Mast/stem cell growth factor receptor Kit; assay: Ratio of Imatinib IC50 to compound IC50 for wild type cKIT in human GIST-T1 cells; assay type: cell-based
Homo sapiens [15] = species: Homo sapiens; assay: Induction of apoptosis in human GIST5R cells assessed as increase in cleaved PARP levels after at 30 nM 24 hrs by Western blot analysis; assay type: functional, cell-based
Summary of the method: (§4)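 GIST-T1 or GIST-5R cells in DMEM with 10% FBS were exposed to serially diluted compound for 24 h. Apoptosis was assessed by western blot with PARP and GAPDH antibodies.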

[16] = Solubility of the compound in PBS buffer at pH 7.4; assay type: physicochemical
Summary of the method: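 Solubility measured in PBS pH 7.4 and in pure water, reported as µg/mL.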

[17] = molecular target: Cyclin-dependent kinase-like 3 (Homo sapiens) (UniProt Q8IVW4); assay: Inhibition of partial length human CDKL3 expressed in bacterial expression system assessed as activity remaining at 1 uM by kinome scan assay
Cyclin-dependent kinase-like 3 (Homo sapiens), sequence (Q8IVW4 whole entry, looked up): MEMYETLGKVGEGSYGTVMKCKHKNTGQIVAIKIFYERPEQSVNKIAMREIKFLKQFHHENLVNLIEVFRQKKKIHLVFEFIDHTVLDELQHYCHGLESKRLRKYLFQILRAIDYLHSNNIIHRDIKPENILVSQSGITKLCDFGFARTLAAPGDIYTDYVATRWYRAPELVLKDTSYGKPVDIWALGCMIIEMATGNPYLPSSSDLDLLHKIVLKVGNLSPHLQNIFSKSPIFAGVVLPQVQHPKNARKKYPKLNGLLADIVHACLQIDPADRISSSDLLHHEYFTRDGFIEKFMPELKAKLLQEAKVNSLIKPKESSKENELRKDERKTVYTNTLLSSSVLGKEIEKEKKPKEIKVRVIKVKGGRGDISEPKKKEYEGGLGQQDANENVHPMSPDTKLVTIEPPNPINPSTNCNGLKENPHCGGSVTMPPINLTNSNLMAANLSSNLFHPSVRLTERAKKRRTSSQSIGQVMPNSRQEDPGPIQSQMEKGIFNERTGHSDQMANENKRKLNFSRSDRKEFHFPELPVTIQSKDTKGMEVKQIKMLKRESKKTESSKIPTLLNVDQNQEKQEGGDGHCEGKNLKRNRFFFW

[18] = molecular target: T2, Mast/stem cell growth factor receptor Kit; assay: Inhibition of cKIT T670I mutant in human GIST-5R cells assessed as downregulation of AKT phosphorylation at S473 after 1 hr by Western blot analysis; assay type: cell-based; summary of the method: as §2
[19] = molecular target: Proto-oncogene tyrosine-protein kinase receptor Ret (Homo sapiens) (UniProt P07949); assay: Inhibition of TEL-fused partial length human RET expressed in mouse BA/F3 cells after 72 hrs by cell titer-glo assay; assay type: cell-based; summary of the method: as §1
[20] = MRT (0 to infinity) in Sprague-Dawley rat at 1 mg/kg, iv measured up to 8 hrs post dosing; assay type: ADME, organism-based; conditions: in vivo
Summary of the method: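 Male Sprague-Dawley rats, 8 weeks old, fasted overnight, dosed at 1 mg/kg iv from a 1 mg/mL stock in 5% DMSO/40% PEG400/55% saline. About 0.2 mL jugular blood taken into heparin at 1 min to 8 h. Plasma held at -80 °C until analysis. n = 3, mean reported.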

[21] = molecular target: Platelet-derived growth factor receptor beta (Homo sapiens) (UniProt P09619); assay: Inhibition of TEL-fused partial length human PDGFRbeta expressed in mouse BA/F3 cells after 72 hrs by cell titer-glo assay; assay type: cell-based; summary of the method: as §1
[22] = molecular target: T2, Mast/stem cell growth factor receptor Kit; assay: Inhibition of cKIT T670I mutant autophosphorylation at Y823 in human GIST-5R cells at 0.1 to 3 uM after 1 hr by Western blot analysis; assay type: cell-based; summary of the method: as §2
GISTT1 = assay: Induction of apoptosis in human GISTT1 cells assessed as increase in cleaved PARP levels after 24 hrs by Western blot analysis; assay type: functional, cell-based; summary of the method: as §4
[23] = Cmax in Sprague-Dawley rat at 1 mg/kg, iv measured up to 8 hrs post dosing; assay type: ADME, organism-based; parameters: dose 1 mg/kg, route intravenous; conditions: in vivo; summary of the method: as §3
[24] = AUC (0 to t) in Sprague-Dawley rat at 1 mg/kg, iv measured up to 8 hrs post dosing; assay type: ADME, organism-based; parameters: time < 8 hr, dose 1 mg/kg, route intravenous; conditions: in vivo; summary of the method: as §3

## CCC(=O)NCC1CCN(c2ccc(NC(=O)Nc3cccc(Oc4ccnc5cc(OC)c(OC)cc45)c3)cc2C(F)(F)F)CC1
BaF3 [1]
  inhibition in vivo at 25 mg/kg: 18.3%
[2]
  GI50: 0.063 µM
[3]
  Activity: < 1%
[4]
  inhibition: Active
[5]
  Activity: 0%
[6]
  EC50: < 0.1 µM
[7]
  AUC: 385 ng·h/mL
[8]
  Activity: < 1%
BaF3 [9]
  Activity: Active
Homo sapiens [10]
  GI50: 0.023 µM
[11]
  EC50: < 0.1 µM
[12]
  IC50: 0.033 µM
[13]
  Activity: 0%
[14]
  Ratio IC50: 7
Homo sapiens [15]
  Activity: Active
[16]
  solubility: 35 µM (≈ 22.8 µg/mL)
[17]
  Activity: 0.3%
[18]
  EC50: < 0.1 µM
[19]
  GI50: 0.12 µM
[20]
  MRT inf: 46.8 min
[21]
  GI50: 0.005 µM
[22]
  EC50: < 0.1 µM
GISTT1
  Activity: Dose-dependent effect
[23]
  Cmax: 2560 ng/mL
[24]
  AUCt: 377 ng·h/mL
